Results from article PMC10975593 (ACS Omega, 2024).

Assays:
UACC-257 = experiment: NCI 60-cell line screen; assay type: cell-based, human
In short: (§1)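 Test compounds were submitted to the National Cancer Institute and run under NCI's standard 60-cell-line protocols. Read-outs were taken from percent-growth versus log-concentration curves.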

NCI-H322M = experiment: NCI 60-cell line screen; assay type: cell-based, human
HL-60(TB) = settings: leukemia
DU-145 = experiment: NCI 60-cell line screen; assay type: cell-based, human
786-0 = experiment: NCI 60-cell line screen; assay type: cell-based, human
NCI-H23 = experiment: NCI 60-cell line screen; assay type: cell-based, human
T-47D = experiment: NCI 60-cell line screen; assay type: cell-based, human
In short: as §1

OVCAR-5 = experiment: NCI 60-cell line screen; assay type: cell-based, human
In short: as §1

MOLT-4 = experiment: NCI 60-cell line screen; assay type: cell-based, human
OVCAR-4 = experiment: NCI 60-cell line screen; assay type: cell-based, human
NCI/ADR-RES = experiment: NCI 60-cell line screen; assay type: cell-based, human
HS 578T = experiment: NCI 60-cell line screen; assay type: cell-based, human
SF-295 = experiment: NCI 60-cell line screen; assay type: cell-based, human
In short: as §1

ACHN = experiment: NCI 60-cell line screen; assay type: cell-based, human
SNB-19 = experiment: NCI 60-cell line screen; assay type: cell-based, human
In short: as §1

SK-MEL-2 = experiment: NCI 60-cell line screen; assay type: cell-based, human
In short: as §1

UO-31 = experiment: NCI 60-cell line screen; assay type: cell-based, human
In short: as §1

OVCAR-3 = experiment: NCI 60-cell line screen; assay type: cell-based, human
K-562 = experiment: NCI 60-cell line screen; assay type: cell-based, human
CCRF-CEM = experiment: NCI 60-cell line screen; assay type: cell-based, human
COLO 205 = experiment: NCI 60-cell line screen; assay type: cell-based, human
Fibro cell line = experiment: % inhibition on normal cell line; assay type: cell-based
HCT-116 = experiment: NCI 60-cell line screen; assay type: cell-based, human
SF-268 = experiment: NCI 60-cell line screen; assay type: cell-based, human
In short: as §1

IGROV1 = experiment: NCI 60-cell line screen; assay type: cell-based, human
HCC-2998 = experiment: NCI 60-cell line screen; assay type: cell-based, human
Escherichia coli = experiment: Disc diffusion antimicrobial test; assay type: cell-based; settings: Escherichia coli, 24 h, read-out: zone of inhibition (diameter of inhibition)
In short: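 Disc diffusion on nutrient agar, test compound at 100 μg/mL with DMSO as solvent. Plates incubated at 37 °C for 24 h after inoculation, then zone of inhibition measured and compared with standards. Controls were DMSO, amoxicillin, ciprofloxacin and tetracycline.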

With `O=C(CN1CCN(CC(=O)Nc2nc3ccccc3s2)CC1)Nc1ccc([N+](=O)[O-])cc1` [OMS14, N-(benzo[d]thiazol-2-yl)-2-(4-(2-((4-nitrophenyl)amino)-2-oxoethyl)piperazin-1-yl)acetamide] the GI50 (UACC-257; Homo sapiens, UACC-257) was 2.1 µM, the IC50 (UACC-257; Homo sapiens, UACC-257) was 4.2 µM and the CC50 (UACC-257; Homo sapiens, UACC-257, read-out: LC50) was 11.7 µM. For the same molecule, the TGI (UACC-257; UACC-257, melanoma) was 4.7 µM, the GI50 (NCI-H322M; Homo sapiens) was 1.9 µM and the IC50 (NCI-H322M; Homo sapiens) was 3.7 µM. The CC50 (NCI-H322M; Homo sapiens, read-out: LC50) was 40.7 µM, the TGI (NCI-H322M; non-small cell lung cancer) was 5.5 µM and the TGI (HL-60(TB)) was 7.6 µM. The TGI (DU-145; DU-145, prostate cancer) was 7.9 µM, the GI50 (DU-145; Homo sapiens, DU-145) was 2.2 µM and the IC50 (DU-145; Homo sapiens, DU-145) was 3.5 µM. The CC50 (DU-145; Homo sapiens, DU-145, read-out: LC50) was 38.9 µM, the TGI (786-0; 786-0, renal cancer) was 11.5 µM and the GI50 (786-0; Homo sapiens, 786-0) was 2.1 µM. The IC50 (786-0; Homo sapiens, 786-0) was 3.3 µM, the CC50 (786-0; Homo sapiens, 786-0, read-out: LC50) was 43.7 µM and the GI50 (NCI-H23; Homo sapiens, NCI-H23) was 1.6 µM. For the same molecule, the IC50 (NCI-H23; Homo sapiens, NCI-H23) was 3.2 µM, the CC50 (NCI-H23; Homo sapiens, NCI-H23, read-out: LC50) was 8.9 µM and the TGI (NCI-H23; NCI-H23, non-small cell lung cancer) was 3.8 µM. It also gave a GI50 (T-47D; Homo sapiens, T47D) of 2.2 µM, an IC50 (T-47D; Homo sapiens, T47D) of 5.6 µM and a CC50 (T-47D; Homo sapiens, T47D, read-out: LC50) of over 100 µM. The TGI (T-47D; T-47D, breast cancer) was 5.8 µM, the GI50 (OVCAR-5; Homo sapiens, OVCAR-5) was 1.5 µM and the IC50 (OVCAR-5; Homo sapiens, OVCAR-5) was 3.2 µM. It also gave a CC50 (OVCAR-5; Homo sapiens, OVCAR-5, read-out: LC50) of 57.5 µM, a TGI (OVCAR-5; OVCAR-5, ovarian cancer) of 4.8 µM and a GI50 (MOLT-4; Homo sapiens, MOLT-4) of 1.1 µM. The IC50 (MOLT-4; Homo sapiens, MOLT-4) was 2.5 µM, the CC50 (MOLT-4; Homo sapiens, MOLT-4, read-out: LC50) was over 100 µM and the TGI (MOLT-4; MOLT-4, leukemia) was 9.5 µM. It also gave a GI50 (OVCAR-4; Homo sapiens, OVCAR-4) of 2.4 µM, an IC50 (OVCAR-4; Homo sapiens, OVCAR-4) of 5.2 µM and a CC50 (OVCAR-4; Homo sapiens, OVCAR-4, read-out: LC50) of 75.9 µM. The TGI (OVCAR-4; OVCAR-4, ovarian cancer) was 8.3 µM, the GI50 (NCI/ADR-RES; Homo sapiens) was 1.3 µM and the IC50 (NCI/ADR-RES; Homo sapiens) was 2.4 µM. It also gave a CC50 (NCI/ADR-RES; Homo sapiens, read-out: LC50) of 7.8 µM, a TGI (NCI/ADR-RES; ovarian cancer) of 3.2 µM and a TGI (HS 578T; HS 578T, breast cancer) of 8.5 µM. For the same molecule, the GI50 (HS 578T; Homo sapiens, Hs-578T) was 2.4 µM, the IC50 (HS 578T; Homo sapiens, Hs-578T) was 8.9 µM and the CC50 (HS 578T; Homo sapiens, Hs-578T, read-out: LC50) was over 100 µM. For the same molecule, the GI50 (SF-295; Homo sapiens, SF-295) was 2.2 µM, the IC50 (SF-295; Homo sapiens, SF-295) was 3.7 µM and the CC50 (SF-295; Homo sapiens, SF-295, read-out: LC50) was 28.8 µM. It also gave a TGI (SF-295; SF-295, CNS cancer) of 7.1 µM, a GI50 (ACHN; Homo sapiens) of 1.1 µM and an IC50 (ACHN; Homo sapiens) of 2.1 µM. It also gave a CC50 (ACHN; Homo sapiens, read-out: LC50) of 22.9 µM, a TGI (ACHN; renal cancer) of 4.4 µM and a GI50 (SNB-19; Homo sapiens, SNB-19) of 2.8 µM. It also gave an IC50 (SNB-19; Homo sapiens, SNB-19) of 4.9 µM, a CC50 (SNB-19; Homo sapiens, SNB-19, read-out: LC50) of over 100 µM and a TGI (SNB-19; SNB-19, CNS cancer) of 12.3 µM. It also gave a GI50 (SK-MEL-2; Homo sapiens, SK-MEL-2) of 1.8 µM, an IC50 (SK-MEL-2; Homo sapiens, SK-MEL-2) of 3.5 µM and a CC50 (SK-MEL-2; Homo sapiens, SK-MEL-2, read-out: LC50) of 6.9 µM. For the same molecule, the TGI (SK-MEL-2; SK-MEL-2, melanoma) was 3.5 µM, the GI50 (UO-31; Homo sapiens, UO-31) was 1.3 µM and the IC50 (UO-31; Homo sapiens, UO-31) was 2.5 µM. The CC50 (UO-31; Homo sapiens, UO-31, read-out: LC50) was 8.5 µM, the TGI (UO-31; UO-31, renal cancer) was 3.3 µM and the GI50 (OVCAR-3; Homo sapiens, OVCAR-3) was 2.3 µM. For the same molecule, the IC50 (OVCAR-3; Homo sapiens, OVCAR-3) was 4.3 µM, the CC50 (OVCAR-3; Homo sapiens, OVCAR-3, read-out: LC50) was over 100 µM and the TGI (OVCAR-3; OVCAR-3, ovarian cancer) was 6.6 µM. It also gave a GI50 (K-562; Homo sapiens, K562) of 2.6 µM, an IC50 (K-562; Homo sapiens, K562) of 3 µM and a CC50 (K-562; Homo sapiens, K562, read-out: LC50) of over 100 µM. For the same molecule, the TGI (K-562; K-562, leukemia) was 100 µM, the GI50 (CCRF-CEM; Homo sapiens) was 2.5 µM and the IC50 (CCRF-CEM; Homo sapiens) was 4 µM. It also gave a CC50 (CCRF-CEM; Homo sapiens, read-out: LC50) of over 100 µM, a TGI (CCRF-CEM; leukemia) of 17.4 µM and a TGI (COLO 205; COLO 205, colon cancer) of 2.2 µM. It also gave a GI50 (COLO 205; Homo sapiens, COLO 205) of 1 µM, an IC50 (COLO 205; Homo sapiens, COLO 205) of 1.7 µM and a CC50 (COLO 205; Homo sapiens, COLO 205, read-out: LC50) of 5 µM. The inhibition at 10 µM (Fibro cell line; read-out: %inhibition at 10 μM) was 49.4%, the inhibition at 100 µM (Fibro cell line; read-out: %inhibition at 100 μM) was 70.5% and the TGI (HCT-116; HCT-116, colon cancer) was 10.5 µM. The GI50 (HCT-116; Homo sapiens, HCT-116) was 0.7 µM, the IC50 (HCT-116; Homo sapiens, HCT-116) was 0.8 µM and the CC50 (HCT-116; Homo sapiens, HCT-116, read-out: LC50) was 52.5 µM. The GI50 (SF-268; Homo sapiens, SF-268) was 2.2 µM, the IC50 (SF-268; Homo sapiens, SF-268) was 4.6 µM and the CC50 (SF-268; Homo sapiens, SF-268, read-out: LC50) was 43.7 µM. The TGI (SF-268; SF-268, CNS cancer) was 7.1 µM, the GI50 (IGROV1; Homo sapiens, IGROV-1) was 1.9 µM and the IC50 (IGROV1; Homo sapiens, IGROV-1) was 3.3 µM. For the same molecule, the CC50 (IGROV1; Homo sapiens, IGROV-1, read-out: LC50) was 47.9 µM, the TGI (IGROV1; IGROV1, ovarian cancer) was 4.6 µM and the TGI (HCC-2998; HCC-2998, colon cancer) was 3.9 µM. For the same molecule, the GI50 (HCC-2998; Homo sapiens, HCC 2998) was 1.7 µM, the IC50 (HCC-2998; Homo sapiens, HCC 2998) was 3.1 µM and the CC50 (HCC-2998; Homo sapiens, HCC 2998, read-out: LC50) was 8.9 µM. For the same molecule, the zone of inhibition at 100 µg/mL (Escherichia coli) was 0 mm.
